Experimental data as given in publication PMC13487472 (Blood, 2026).

System: ALL-SIL
Assay: CTG assay in ALL-SIL
Type: cell-based
Details: ABL-fusion-positive cell line, 72 hrs
Procedure, shortened: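 After 72 h, an equal volume of CellTiter-Glo was added and luminescence read as an ATP-based proxy for cell number. Signals were normalised to DMSO controls; triplicates; LC50 fitted with a 4-parameter dose-response model.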

## Cc1nc(Nc2ncc(C(=O)Nc3c(C)cccc3Cl)s2)cc(N2CCN(CCO)CC2)n1 [dasatinib]
  Cytotoxicity in ALL-SIL: highly sensitive
